This is an account of results in ChEMBL document CHEMBL1134286, “Novel erythromycin derivatives with aryl groups tethered to the C-6 position are potent protein synthesis inhibitors and active against multidrug-resistant respiratory pathogens” (J Med Chem, 2001).

Common to all, as to format: functional
Test [1] has as its system Streptococcus pneumoniae. The experiment in a line: Minimum inhibitory concentration against Streptococcus pneumoniae 5649 efflux. In outline:
(§1)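 MICs were determined by agar dilution following National Committee for Clinical Laboratory Standards recommendations. Values are in µg/mL.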

The nature of test [2]: Minimum inhibitory concentration against Streptococcus pyogenes EES 61 Ery-S. The procedure, abridged:
as §1

Test [3] has as its system Staphylococcus aureus. The experiment in a line: Minimum inhibitory concentration against Staphylococcus aureus A 5177 MLSB-i. The procedure, abridged:
as §1

Test [4] deals with Streptococcus pneumoniae. The experiment in a line: Minimum inhibitory concentration against Streptococcus pneumoniae ATCC 6303 Ery-S. In outline:
as §1

Test [5] is described as follows: Minimum inhibitory concentration against Streptococcus pyogenes PIU2548 efflux. The procedure, abridged:
as §1

Test [6] in a line: Minimum inhibitory concentration against Streptococcus pyogenes 930MLSB. In outline:
as §1

The subject of test [7] is Staphylococcus aureus. The experiment in a line: Minimum inhibitory concentration against Staphylococcus aureus A 5278 MLSB-c. In outline:
as §1

Test [8] can be described thus: Minimum inhibitory concentration against Streptococcus pneumoniae 5737 MLSB. The procedure, abridged:
as §1

The test system of test [9] is Staphylococcus aureus. The experiment in a line: Minimum inhibitory concentration against Staphylococcus aureus ATCC 6538PEry-S. To be noted: ATCC 6538P. The procedure, abridged:
as §1

The nature of test [10]: Minimum inhibitory concentration against Haemophilus influenzae DILL Amp-R. The procedure, abridged:
as §1

Values after ≈ are worked out from the molar mass of the structure shown.

Consider `CC[C@H]1OC(=O)[C@H](C)C(=O)[C@H](C)[C@@H](O[C@@H]2O[C@H](C)C[C@H](N(C)C)[C@H]2O)[C@](C)(OC/C=C/c2ccnc3ccccc23)C[C@@H](C)C(=O)[C@H](C)[C@H]2NC(=O)O[C@@]21C`, for which the MIC came out at 1 µg/mL (≈ 1.31 µM) against Streptococcus pneumoniae [1]; 0.03 µg/mL (≈ 0.0392 µM) in [2]; 0.2 µg/mL (≈ 0.261 µM) with Staphylococcus aureus [3]; 0.03 µg/mL (≈ 0.0392 µM) with Streptococcus pneumoniae [4]; 2 µg/mL (≈ 2.61 µM) in test [5]; 64 µg/mL (≈ 83.6 µM) in [6]. For the same molecule, the MIC was above 100 µg/mL against Staphylococcus aureus [7], 128 µg/mL (≈ 167 µM) in test [8], 0.2 µg/mL (≈ 0.261 µM) in the test on Staphylococcus aureus [9] and 4 µg/mL (≈ 5.22 µM) in test [10].

Regarding `CC[C@H]1OC(=O)[C@H](C)C(=O)[C@H](C)[C@@H](O[C@@H]2O[C@H](C)C[C@H](N(C)C)[C@H]2O)[C@](C)(OCCNCc2ccncc2)C[C@@H](C)C(=O)[C@H](C)[C@@H](O)[C@]1(C)O`, the MIC in the test on Streptococcus pneumoniae [1] is 2 µg/mL (≈ 2.83 µM); in test [2], 0.39 µg/mL (≈ 0.551 µM); against Staphylococcus aureus [3] it was 3.1 µg/mL (≈ 4.38 µM); in the test on Streptococcus pneumoniae [4], 0.25 µg/mL (≈ 0.353 µM); in [5], 1.56 µg/mL (≈ 2.2 µM); in test [6], above 100 µg/mL. The MIC in the test on Staphylococcus aureus [7] was above 100 µg/mL; in [8], above 128 µg/mL; against Staphylococcus aureus [9], 6.2 µg/mL (≈ 8.76 µM); in test [10] it was 32 µg/mL (≈ 45.2 µM).

Consider `CC[C@H]1OC(=O)[C@H](C)C(=O)[C@H](C)[C@@H](O[C@@H]2O[C@H](C)C[C@H](N(C)C)[C@H]2O)[C@](C)(OC/C=C/c2cnc3ccccc3c2)C[C@@H](C)C(=O)[C@H](C)[C@H]2N(N)C(=O)O[C@]12C`, for which the MIC against Streptococcus pneumoniae [1] is 0.25 µg/mL (≈ 0.32 µM); in test [2] it was 0.015 µg/mL (≈ 0.0192 µM); against Staphylococcus aureus [3], 0.1 µg/mL (≈ 0.128 µM); in the test with Streptococcus pneumoniae [4], 0.015 µg/mL (≈ 0.0192 µM); in test [5], 0.5 µg/mL (≈ 0.64 µM); in test [6], 64 µg/mL (≈ 82 µM). For the same molecule, the MIC in the test with Staphylococcus aureus [7] was above 100 µg/mL; in [8] it was 64 µg/mL (≈ 82 µM); against Staphylococcus aureus [9], 0.1 µg/mL (≈ 0.128 µM); in [10], 2 µg/mL (≈ 2.56 µM).

`CC[C@H]1OC(=O)[C@H](C)C(=O)[C@H](C)[C@@H](O[C@@H]2O[C@H](C)C[C@H](N(C)C)[C@H]2O)[C@](C)(OCCNCc2cnc3ccccc3c2)C[C@@H](C)C(=O)[C@H](C)[C@H]2NC(=O)O[C@@]21C`: the MIC in the test with Streptococcus pneumoniae [1] amounted to 2 µg/mL (≈ 2.55 µM); in test [2], 0.03 µg/mL (≈ 0.0383 µM); in the test on Staphylococcus aureus [3], 0.1 µg/mL (≈ 0.128 µM); against Streptococcus pneumoniae [4] it was 0.03 µg/mL (≈ 0.0383 µM); in test [5], 2 µg/mL (≈ 2.55 µM); in test [6] it was 16 µg/mL (≈ 20.4 µM). Also, the MIC is above 100 µg/mL against Staphylococcus aureus [7], 4 µg/mL (≈ 5.11 µM) in [8], 0.1 µg/mL (≈ 0.128 µM) against Staphylococcus aureus [9] and 2 µg/mL (≈ 2.55 µM) in test [10].

Regarding `CC[C@H]1OC(=O)[C@H](C)[C@@H](O[C@H]2C[C@@](C)(OC)[C@@H](O)[C@H](C)O2)[C@H](C)[C@@H](O[C@@H]2O[C@H](C)C[C@H](N(C)C)[C@H]2O)[C@](C)(OC/C=C/c2cnc3ccccc3c2)C[C@@H](C)C(=O)[C@H](C)[C@@H](O)[C@]1(C)O`, the MIC was found to be 4 µg/mL (≈ 4.44 µM) in the test with Streptococcus pneumoniae [1]; 0.06 µg/mL (≈ 0.0666 µM) in [2]; 3.1 µg/mL (≈ 3.44 µM) against Staphylococcus aureus [3]; 0.06 µg/mL (≈ 0.0666 µM) in the test on Streptococcus pneumoniae [4]; 4 µg/mL (≈ 4.44 µM) in test [5]; 64 µg/mL (≈ 71 µM) in [6]. Moreover, the MIC with Staphylococcus aureus [7] is above 100 µg/mL; in [8], 128 µg/mL (≈ 142 µM); in the test with Staphylococcus aureus [9], 0.2 µg/mL (≈ 0.222 µM); in [10], 8 µg/mL (≈ 8.88 µM).

For `CC[C@H]1OC(=O)[C@H](C)C(=O)[C@H](C)[C@@H](O[C@@H]2O[C@H](C)C[C@H](N(C)C)[C@H]2O)[C@](C)(OCCNCCCCc2ccccc2)C[C@@H](C)C(=O)[C@H](C)[C@H]2NC(=O)O[C@@]21C`, the MIC in the test on Streptococcus pneumoniae [1] is 2 µg/mL (≈ 2.58 µM); in [2] it was 0.125 µg/mL (≈ 0.161 µM); against Staphylococcus aureus [3] it was 0.2 µg/mL (≈ 0.258 µM); with Streptococcus pneumoniae [4] it was 0.03 µg/mL (≈ 0.0388 µM); in [5], 2 µg/mL (≈ 2.58 µM); in [6] it was above 128 µg/mL. The MIC in the test on Staphylococcus aureus [7] is above 100 µg/mL; in test [8], 16 µg/mL (≈ 20.7 µM); against Staphylococcus aureus [9], 0.39 µg/mL (≈ 0.504 µM); in [10], 4 µg/mL (≈ 5.17 µM).

As for `CC[C@H]1OC(=O)[C@H](C)C(=O)[C@H](C)[C@@H](O[C@@H]2O[C@H](C)C[C@H](N(C)C)[C@H]2O)[C@](C)(OCCNCc2ccnc3ccccc23)C[C@@H](C)C(=O)[C@H](C)[C@@H](O)[C@]1(C)O`, the MIC against Streptococcus pneumoniae [1] was 0.5 µg/mL (≈ 0.66 µM); in [2], 0.25 µg/mL (≈ 0.33 µM); with Staphylococcus aureus [3], 3.1 µg/mL (≈ 4.09 µM); in the test on Streptococcus pneumoniae [4], 0.25 µg/mL (≈ 0.33 µM); in [5], 4 µg/mL (≈ 5.28 µM); in [6], above 128 µg/mL. In addition, the MIC in the test with Staphylococcus aureus [7] was above 100 µg/mL; in test [8] it was above 128 µg/mL; in the test with Staphylococcus aureus [9] it was 3.1 µg/mL (≈ 4.09 µM); in [10], 32 µg/mL (≈ 42.2 µM).

As for `CC[C@H]1OC(=O)[C@H](C)C(=O)[C@H](C)[C@@H](O[C@@H]2O[C@H](C)C[C@H](N(C)C)[C@H]2O)[C@](C)(OC/C=C/c2cnc3ccccc3c2)C[C@@H](C)C(=O)[C@H](C)[C@H]2N(OC)C(=O)O[C@]12C`, the MIC came out at 0.5 µg/mL (≈ 0.628 µM) against Streptococcus pneumoniae [1]; 0.03 µg/mL (≈ 0.0377 µM) in test [2]; 0.1 µg/mL (≈ 0.126 µM) against Staphylococcus aureus [3]; 0.06 µg/mL (≈ 0.0754 µM) in the test with Streptococcus pneumoniae [4]; 0.5 µg/mL (≈ 0.628 µM) in [5]; 64 µg/mL (≈ 80.4 µM) in [6]. Further, the MIC against Staphylococcus aureus [7] was above 100 µg/mL; in [8] it was 64 µg/mL (≈ 80.4 µM); with Staphylococcus aureus [9], 0.1 µg/mL (≈ 0.126 µM); in [10], 8 µg/mL (≈ 10.1 µM).

For `CC[C@H]1OC(=O)[C@H](C)C(=O)[C@H](C)[C@@H](O[C@@H]2O[C@H](C)C[C@H](N(C)C)[C@H]2O)[C@](C)(OC/C=C/c2cnc3sccc3c2)C[C@@H](C)C(=O)[C@H](C)[C@H]2NC(=O)O[C@@]21C`, the MIC against Streptococcus pneumoniae [1] was 0.25 µg/mL (≈ 0.324 µM); in test [2], 0.008 µg/mL (≈ 0.0104 µM); against Staphylococcus aureus [3], 0.05 µg/mL (≈ 0.0648 µM); against Streptococcus pneumoniae [4], 0.004 µg/mL (≈ 0.00518 µM); in [5] it was 0.25 µg/mL (≈ 0.324 µM); in [6], 4 µg/mL (≈ 5.18 µM). The MIC against Staphylococcus aureus [7] is above 100 µg/mL; in test [8] it was 0.5 µg/mL (≈ 0.648 µM); in the test on Staphylococcus aureus [9], 0.05 µg/mL (≈ 0.0648 µM); in test [10], 2 µg/mL (≈ 2.59 µM).

Regarding `C=CCO[C@]1(C)C[C@@H](C)C(=O)[C@H](C)[C@H]2N(C)C(=O)O[C@]2(C)[C@@H](CC)OC(=O)[C@H](C)C(=O)[C@H](C)[C@H]1O[C@@H]1O[C@H](C)C[C@H](N(C)C)[C@H]1O`, the MIC against Streptococcus pneumoniae [1] was 0.5 µg/mL (≈ 0.766 µM); in [2] it was 0.5 µg/mL (≈ 0.766 µM); in the test with Staphylococcus aureus [3] it was 6.2 µg/mL (≈ 9.5 µM); in the test with Streptococcus pneumoniae [4], 0.5 µg/mL (≈ 0.766 µM); in test [5], 2 µg/mL (≈ 3.06 µM); in [6], above 128 µg/mL. The MIC in the test on Staphylococcus aureus [7] is above 100 µg/mL; in [8], above 128 µg/mL; against Staphylococcus aureus [9], 6.2 µg/mL (≈ 9.5 µM); in test [10], above 128 µg/mL.

On to `CC[C@H]1OC(=O)[C@H](C)C(=O)[C@H](C)[C@@H](O[C@@H]2O[C@H](C)C[C@H](N(C)C)[C@H]2O)[C@](C)(OC/C=C/c2cncc3ccccc23)C[C@@H](C)C(=O)[C@H](C)[C@H]2NC(=O)O[C@@]21C`, for which the MIC against Streptococcus pneumoniae [1] amounted to 0.25 µg/mL (≈ 0.326 µM); in test [2] it was 0.004 µg/mL (≈ 0.00522 µM); in the test on Staphylococcus aureus [3] it was 0.1 µg/mL (≈ 0.131 µM); against Streptococcus pneumoniae [4] it was 0.004 µg/mL (≈ 0.00522 µM); in [5], 0.125 µg/mL (≈ 0.163 µM); in test [6], 8 µg/mL (≈ 10.4 µM). Further, the MIC against Staphylococcus aureus [7] is above 100 µg/mL; in test [8], 64 µg/mL (≈ 83.6 µM); with Staphylococcus aureus [9] it was 0.1 µg/mL (≈ 0.131 µM); in [10] it was 2 µg/mL (≈ 2.61 µM).

With `CC[C@H]1OC(=O)[C@H](C)C(=O)[C@H](C)[C@@H](O[C@@H]2O[C@H](C)C[C@H](N(C)C)[C@H]2O)[C@](C)(OCCNCCCc2ccccc2)C[C@@H](C)C(=O)[C@H](C)[C@H]2NC(=O)O[C@@]21C`, the MIC against Streptococcus pneumoniae [1] was 0.5 µg/mL (≈ 0.658 µM); in test [2], 0.03 µg/mL (≈ 0.0395 µM); against Staphylococcus aureus [3], 0.2 µg/mL (≈ 0.263 µM); against Streptococcus pneumoniae [4], 0.03 µg/mL (≈ 0.0395 µM); in test [5], 2 µg/mL (≈ 2.63 µM); in [6], 64 µg/mL (≈ 84.2 µM). Moreover, the MIC in the test on Staphylococcus aureus [7] is above 100 µg/mL; in [8], 16 µg/mL (≈ 21.1 µM); in the test on Staphylococcus aureus [9] it was 0.2 µg/mL (≈ 0.263 µM); in [10], 4 µg/mL (≈ 5.26 µM).
